Only some compounds are listed: those with a hit (about 1.9% of all), similar ones and a draw of the others.
Rin1-Abl PPI inh: human Rin1-Abl interaction inhibition; TR-FRET Rin1/Abl binding, biochemical; inhibition, % at 7.35 µM; 0.4% of 360,000 active; AID 588664; in the data active means inhibition above about 5%, passing the limit was not always enough
TDP2 inh: TDP2 (human) inhibition, absorbance primary screen; 0.34% of 370,000 active; recombinant TDP2, T5PNP hydrolysis, p-nitrophenol absorbance 415 nm; AID 720702; inhibition, % at 12.8 µM;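 active means inhibition above the mean of all tested compounds plus 3 SD, set per campaign, cut at about 25% in these data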
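Read-out basis: percent inhibition. System: recombinant human TDP2. Buffer or medium: Mg2+-containing Tris-HCl buffer, pH 7.5. Repeats: single replicate. Timing: reaction 2 h, 37 °C. Benchmarks: high control without enzyme, low control DMSO plus TDP2. Probe or stimulus: 5 mM T5PNP. Doses: 12.8 µM only. Measured by: epi absorbance of p-nitrophenol freed from T5PNP by hydrolysis.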
UHRF1 MBD2 ctr: human UHRF1 methylated DNA binding inhibitors; Q96T88; UHRF1 binding to methylated oligo, TR-FRET; inhibition, % at 4.4 µM; 0.75% of 370,000 active; AID 687016; in the data active means inhibition above about 21%;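 further: UHRF1 SRA domain binding a hemimethylated CpG hairpin DNA probe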
Target sequence (Q96T88 whole entry, looked up, the tested form may be a part): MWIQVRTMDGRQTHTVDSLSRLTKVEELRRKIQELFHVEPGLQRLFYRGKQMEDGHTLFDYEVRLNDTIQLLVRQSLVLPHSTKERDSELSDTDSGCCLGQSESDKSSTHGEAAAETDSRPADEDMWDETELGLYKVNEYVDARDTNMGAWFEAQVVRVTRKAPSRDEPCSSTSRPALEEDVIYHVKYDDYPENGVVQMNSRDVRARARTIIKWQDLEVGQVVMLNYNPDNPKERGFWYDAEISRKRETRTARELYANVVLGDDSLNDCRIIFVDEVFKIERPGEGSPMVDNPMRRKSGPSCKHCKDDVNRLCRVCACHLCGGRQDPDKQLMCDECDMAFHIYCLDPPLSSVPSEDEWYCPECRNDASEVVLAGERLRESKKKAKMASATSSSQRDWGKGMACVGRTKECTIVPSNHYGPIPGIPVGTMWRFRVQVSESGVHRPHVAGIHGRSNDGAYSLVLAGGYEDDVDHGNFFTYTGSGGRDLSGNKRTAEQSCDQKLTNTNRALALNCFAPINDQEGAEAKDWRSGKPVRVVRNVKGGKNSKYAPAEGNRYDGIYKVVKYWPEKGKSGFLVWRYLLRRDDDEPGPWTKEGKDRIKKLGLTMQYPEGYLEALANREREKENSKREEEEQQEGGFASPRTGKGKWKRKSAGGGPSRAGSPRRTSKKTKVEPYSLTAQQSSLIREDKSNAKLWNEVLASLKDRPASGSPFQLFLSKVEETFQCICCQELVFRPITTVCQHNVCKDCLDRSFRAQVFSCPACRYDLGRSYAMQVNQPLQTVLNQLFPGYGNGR
LEDGF integ inh: blocks HIV-1 LEDGF/p75-dependent DNA integration. inhibition, % at 3.7 µM. 0.64% of 370,000 active. TR-FRET IN-LEDGF/p75 DNA integration, Eu/Cy5;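 active means inhibition above the screen-wide mean plus 3 SD, cut at about 13% in these data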;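 further: signal is the Cy5 over europium emission ratio at 671 and 618 nm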
MBD2 inh: inhibitors of human MBD2 binding to methylated oligonucleotide | Q9UBB5 | TR-FRET | inhibition, % at 4.4 µM | 0.31% of 370,000 active | AID 686964; in the data active means inhibition above about 13%
Rin1-Abl confirm: Rin1-Abl interaction inhibition confirmation | TR-FRET Rin1-Abl binding, purified proteins | inhibition, % at 7.35 µM | shares compounds with Rin1-Abl PPI inh | 49% of 1,300 active; in the data active means inhibition above about 6.5%
GFP quench: quenches GFP fluorescence, counter-screen for Rin1-Abl inhibitors; inhibition, % at 6.75 µM; inhibitors/quenchers counterscreen; 8.5% of 1,300 active; shares compounds with Rin1-Abl PPI inh; in the data active means inhibition above about 6.5%;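 further: ABL1-eGFP fusion protein alone without its partner RIN1-SBP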
GFP quench dose: counter-screen for Rin1-Abl inhibitors: GFP quenchers, dose response | AID 602182 | GFP fluorescence interference/quenching counterscreen | IC50, µM | 230 tested, under 10 active | shares compounds with Rin1-Abl PPI inh; call rule not given here;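 further: ABL1-eGFP fusion protein alone without its RIN1 binding partner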
UHRF1 ctr MBD2: UHRF1 methyl-oligo binding inhibition as MBD2 counter-screen. shares compounds with MBD2 inh. UHRF1 binding to methylated oligonucleotide, TR-FRET. inhibition, % at 4.4 µM. 25% of 1,000 active. AID 720530; in the data active means inhibition above about 21%;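 further: UHRF1 SRA domain binding a labeled hemimethylated CpG hairpin DNA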
MBD2 DBD conf: MBD2-DBD methyl-DNA binding inhibition, TR-FRET confirmation; shares compounds with MBD2 inh; TR-FRET MBD2-DBD binding to methylated oligonucleotide; inhibition, % at 4.4 µM; 26% of 1,000 active
TDP2 inh conf: human TDP2 inhibition, confirmation | shares compounds with TDP2 inh | recombinant human TDP2, absorbance read-out | inhibition, % at 12.8 µM | 22% of 1,100 active | AID 743263; in the data active means inhibition above about 25%
IN multimer up: counter-screen for LEDGF/p75 integration inhibitors: HIV-1 integrase multimerization activators; shares compounds with LEDGF integ inh; TR-FRET HIV-1 integrase multimerization, biochemical; activation, % at 7.7 µM; 17% of 2,000 active; AID 1053131; in the data active means activation above about 8.9%
TR-FRET interf: TR-FRET optical interference, LEDGF/p75 integration counter-screen. 2,000 tested, under 10 active. inhibition, % at 7.7 µM. shares compounds with LEDGF integ inh. TR-FRET optical interference counterscreen, HIV-1 IN multimerization. AID 1053135;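 active means inhibition above the mean over all tested compounds plus 3 SD, which no compound reached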
IN-LEDGF confirm: LEDGF/p75-dependent HIV-1 integration inhibition, confirmation. TR-FRET LEDGF/p75-dependent HIV-1 integration, biochemical. AID 1053136. inhibition, % at 3.7 µM. shares compounds with LEDGF integ inh. 36% of 2,000 active
Numbers stand for hits; - = inactive; . = not tested or not shown. Unless noted, no stated cut-off is given here; in the data, active means inhibition above about 14%; inactive means the rest.

SMILES	Rin1-Abl PPI inh	TDP2 inh	UHRF1 MBD2 ctr	LEDGF integ inh	MBD2 inh	Rin1-Abl confirm	GFP quench	others
CCCC12CN3CCN(C1)CC(CCC)(C3)C2=O	-	-	-	-	-	.	.
CN(C)Cc1c[nH]c2ccc([N+](=O)[O-])cc12	-	-	-	-	-	.	.
Cn1cccc1/C=C1\C(=O)NC(=O)N(Cc2ccco2)C1=O	-	-	63	65	20	.	.	UHRF1 ctr MBD2=30;MBD2 DBD conf=14
CCC1=Nc2cc(C(=O)N3CCC4(CC3)OCCO4)ccc2Sc2ccc(C)cc21	-	-	-	-	21	.	.	UHRF1 ctr MBD2=-;MBD2 DBD conf=-
CN(C)C1C(=O)C(C(N)=O)=C(O)C2(O)C(=O)C3=C(O)c4c(O)cccc4C(C)(O)C3C(O)C12 (configuration not stated)	25	-	71	53	31	-	-	UHRF1 ctr MBD2=-;MBD2 DBD conf=-;IN multimer up=21;TR-FRET interf=-;IN-LEDGF confirm=23
O=C1C=C2C=C[C@@H]3CC2(O1)[C@H]1CCCCN31	-	-	-	-	-	.	.
COc1cc(C2c3cc4c(cc3CC3COC(=O)C32)OCO4)cc(OC)c1OC (configuration not stated)	-	-	-	-	-	.	.
CN1C(=O)/C(=C/c2ccc(Cl)s2)C(=O)NC1=S	-	-	-	-	-	.	.
CCCC(C)C(=O)NC1CCSC1=O (configuration not stated)	4.9	-	-	-	-	-	-
Cc1nc2c(=O)n(C)c(=O)nc-2n(C)n1	37	86	-	-	16	45	-	GFP quench dose=-
BrCC(Br)C1CCC(Br)C(Br)C1 (configuration not stated)	-	-	-	-	-	.	.
COc1ccc(Cn2c(N)c(C(=O)NCc3ccco3)c3nc4ccccc4nc32)cc1OC	15	-	-	-	-	-	-
Oc1ccc(C[C@H]2NCCc3cc(O)c(O)cc32)cc1O	62	-	30	55	-	70	-	GFP quench dose=-;IN multimer up=18;TR-FRET interf=-;IN-LEDGF confirm=30
CCOc1cc2c(cc1OCC)-n1cccc1C(c1cccc(F)c1F)NC2 (configuration not stated)	-	-	-	-	-	.	.
COc1cc2c(c3oc4cccc(O)c4c(=O)c13)[C@@H]1C=CO[C@@H]1O2	.	-	-	-	-	.	.
O=c1[nH]c(=O)n(-c2ccc(Br)cc2)c(O)c1C=NC(CO)(CO)CO	6.0	-	-	-	-	-	-
CN1C(=O)/C(=C/C=C/c2ccco2)C(=O)NC1=S	5.4	-	72	60	23	.	.	UHRF1 ctr MBD2=62;MBD2 DBD conf=22
CCCCn1nnnc1C(c1ccnc2ccccc12)N1CCC2(CC1)C(=O)NCN2c1ccccc1 (configuration not stated)	-	-	-	-	-	.	.
CCOC(=O)[C@]12Cc3ccccc3[C@H]1N(Cc1ccccc1)C(=O)c1cc(F)c(F)cc12	.	-	-	-	-	.	.
O=c1[nH]c2ccccc2n1C1CCN(C(c2nnnn2C2CCCCC2)C2CC2)CC1 (configuration not stated)	74	-	-	-	-	74	-	GFP quench dose=-
COCCCNC(=O)c1c(N)n(Cc2ccco2)c2nc3ccccc3nc12	-	-	-	-	-	.	.
COc1ccc2nc(NC3=NCCN3)sc2c1	-	-	-	-	-	.	.
COC(=O)CC1(CC(=O)OC)C(=O)N(c2ccccc2)C(=O)N(c2ccccc2)C1=O	-	-	-	-	55	.	.	UHRF1 ctr MBD2=-;MBD2 DBD conf=-
C=Cc1cc(OC)c2c(c1)c(=O)oc1c2cc(OC)c2c(O)ccc(C3OC(C)C(O)C(C)(O)C3O)c21 (configuration not stated)	22	-	-	-	31	-	-
CC(C)(C)n1nnnc1C(C1CC1)N1CCC(n2c(=O)[nH]c3ccccc32)CC1 (configuration not stated)	-	-	-	-	-	.	.
SMILES	Rin1-Abl PPI inh	TDP2 inh	UHRF1 MBD2 ctr	LEDGF integ inh	MBD2 inh	Rin1-Abl confirm	GFP quench	others
CCOC(=O)c1c(NS(=O)(=O)c2ccccc2)n(CCCOC)c2nc3ccccc3nc12	33	91	-	20	-	-	-	TDP2 inh conf=73
O=C(NC12CC3CC(CC(C3)C1)C2)OC1CN2CCC1CC2 (configuration not stated)	-	-	-	-	-	.	.
Cn1c(=O)c2c(nc(-c3ccc(N(CCCl)CCCl)cc3)n2C)n(C)c1=O	-	-	-	-	-	.	.
Clc1ccc2c(c1)C(OC1CN3CCC1CC3)c1ccccc1CS2 (configuration not stated)	9.7	-	-	-	-	-	-
CC1=C(C)CC2(C(=O)NC(=S)NC2=O)C(C)C1 (configuration not stated)	-	-	-	-	-	.	.
CCN(CC)C(=O)N[C@H]1C[C@@H]2c3cccc4[nH]cc(c34)C[C@H]2N(C)C1	-	-	-	-	-	.	.
COC(=O)C1=C(c2ccc(-c3ccccc3)c(F)c2)C[C@@H]2CC[C@H]1N2C(=O)N1CCc2cc(OC)c(OC)cc2C1	-	-	-	-	-	.	.
Cc1ccc2c(C)c3ccc4ccccc4c3c[n+]2c1	-	-	27	-	72	.	.	UHRF1 ctr MBD2=43;MBD2 DBD conf=83
CN(C)Cc1c[nH]c2cc([N+](=O)[O-])ccc12	-	-	-	-	19	.	.	UHRF1 ctr MBD2=-;MBD2 DBD conf=-
O=c1[nH]c2ccccc2n1C1CCN(C(c2nnnn2C2CCCC2)C2CC2)CC1 (configuration not stated)	31	-	-	-	-	23	-	GFP quench dose=-
COc1cc2c(ccc3c4cc(OC)c(OC)cc4c[n+](C)c23)cc1O	-	-	24	-	88	.	.	UHRF1 ctr MBD2=56;MBD2 DBD conf=100
CC/C(CC(c1ccccc1)c1c(O)c2ccccc2oc1=O)=N\NC(N)=S (configuration not stated)	5.9	-	-	-	-	-	-

Bioassay records (PubChem)
